Legend:
[1] = Cytotoxicity against human A549 cells after 72 hrs by MTT assay; conditions: A549, 72 h
[2] = Cytotoxicity against human MKN45 cells after 72 hrs by MTT assay; conditions: MKN-45, 72 h
[3] = Cytotoxicity against human MDA-MB-231 cells after 72 hrs by MTT assay; format: functional, cell-based; conditions: MDA-MB-231, 72 h
Procedure, shortened: (§1)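 Cells grown in MEM with 10% FBS; about 4×10^3 cells per well of 96-well plate, 24 h at 37 °C, 5% CO2, then test compounds at indicated final concentrations for 72 h. Each tested three times; IC50 as mean ± SD.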

[4] = Cytotoxicity against human HT-29 cells after 72 hrs by MTT assay; format: functional, cell-based; conditions: HT-29, 72 h; procedure, shortened: as §1

SMILES | IC50 [1] | IC50 [2] | IC50 [3] | IC50 [4]
COc1ccc(-n2nc(C(=O)Nc3ccc(Oc4ccncc4-c4cccnc4)c(F)c3)c3ccccc3c2=O)cc1 | 6800 nM | 740 nM | 10.4 µM | –
O=C(Nc1ccc(Oc2ccncc2-c2cccnc2)c(F)c1)c1ccnn(-c2ccc(Cl)cc2)c1=O | 6560 nM | 4230 nM | 4.84 µM | 4560 nM
O=C(Nc1ccc(Oc2ccncc2-c2cccnc2)c(F)c1)C1=NN(c2cccc(F)c2)c2ccccc2S1(=O)=O | 900 nM | 3 nM | 0.01 µM | 430 nM
O=C(Nc1ccc(Oc2ccncc2-c2cccnc2)c(F)c1)c1ccnn(-c2ccc(F)cc2)c1=O | 2880 nM | 3120 nM | 5.2 µM | 4770 nM
Fc1cc(Nc2cc(Nc3ccc(Cl)cc3)ncn2)ccc1Oc1ccncc1-c1cccnc1 | 1610 nM | 240 nM | – | 980 nM
COc1ccc(-n2nc(C(=O)Nc3ccc(Oc4ccncc4-c4cccnc4)c(F)c3)c(=O)n(C)c2=O)c(OC)c1 | 890 nM | 2820 nM | 3.27 µM | 890 nM
O=C(Nc1ccc(Oc2ccncc2-c2cccnc2)c(F)c1)c1nn(-c2ccccc2)c(=O)c2ccccc12 | 7900 nM | 90 nM | 8.2 µM | 1240 nM
Cn1cc(-c2ccccc2)cc(C(=O)Nc2ccc(Oc3ccncc3-c3cccnc3)c(F)c2)c1=O | 7600 nM | 5400 nM | 9.5 µM | 7420 nM
Cn1c(=O)c(C(=O)Nc2ccc(Oc3ccncc3-c3cccnc3)c(F)c2)nn(-c2ccc(F)c(Cl)c2)c1=O | 12500 nM | 10100 nM | 11.3 µM | 4780 nM
O=C(Nc1ccc(Oc2ccncc2-c2cccnc2)c(F)c1)C1=NN(c2ccc(F)c(F)c2)c2ccccc2S1(=O)=O | 1300 nM | 90 nM | 0.034 µM | 1550 nM
Cn1c(=O)c(C(=O)Nc2ccc(Oc3ccncc3-c3cccnc3)c(F)c2)nn(-c2ccccc2F)c1=O | 610 nM | 4780 nM | 6.76 µM | 2100 nM
Cn1c(=O)c(C(=O)Nc2ccc(Oc3ccncc3-c3cccnc3)c(F)c2)nn(-c2ccc(Cl)cc2)c1=O | 930 nM | 1600 nM | 3.22 µM | 440 nM
COc1cc(Nc2cc(Nc3ccc(Oc4ccncc4-c4cccnc4)c(F)c3)ncn2)cc(OC)c1 | 560 nM | 1750 nM | 4.24 µM | 1130 nM
Fc1cc(Nc2cc(Nc3cccc(Cl)c3)ncn2)ccc1Oc1ccncc1-c1cccnc1 | 180 nM | 30 nM | 0.09 µM | 690 nM
Fc1ccc(Nc2cc(Nc3ccc(Oc4ccncc4-c4cccnc4)c(F)c3)ncn2)cc1 | 710 nM | 160 nM | 14.1 µM | 330 nM
O=C(Nc1ccc(Oc2ccncc2-c2cccnc2)c(F)c1)c1nn(-c2cccc(F)c2)c(=O)c2ccccc12 | 1750 nM | 27 nM | 0.072 µM | 410 nM
O=C(Nc1ccc(Oc2ccncc2-c2cccnc2)c(F)c1)c1nn(-c2ccc(F)cc2)c(=O)c2ccccc12 | 820 nM | 320 nM | – | 990 nM
COc1ccc(Nc2cc(Nc3ccc(Oc4ccncc4-c4cccnc4)c(F)c3)ncn2)cc1 | 2140 nM | 1010 nM | – | 4110 nM
Cn1c(=O)c(C(=O)Nc2ccc(Oc3ccncc3-c3cccnc3)c(F)c2)nn(-c2cccc(C(F)(F)F)c2)c1=O | 460 nM | 1950 nM | 3.98 µM | 510 nM
O=C(Nc1ccc(Oc2ccncc2-c2cccnc2)c(F)c1)C1=NN(c2ccccc2C(F)(F)F)c2ccccc2S1(=O)=O | 120 nM | 27 nM | 0.046 µM | 190 nM
Cn1cc(-c2ccc(F)cc2)cc(C(=O)Nc2ccc(Oc3ccncc3-c3cccnc3)c(F)c2)c1=O | 8300 nM | 7100 nM | 11.9 µM | 11200 nM
Fc1ccc(Nc2cc(Nc3ccc(Oc4ccncc4-c4cccnc4)c(F)c3)ncn2)cc1F | 7630 nM | 80 nM | 6.77 µM | 2320 nM
O=C(Nc1ccc(Oc2ccncc2-c2cccnc2)c(F)c1)c1nn(-c2ccc(Cl)cc2)c(=O)c2ccccc12 | 1020 nM | 430 nM | – | 710 nM
Cn1c(=O)c(C(=O)Nc2ccc(Oc3ccncc3-c3cccnc3)c(F)c2)nn(-c2c(Cl)cccc2Cl)c1=O | 720 nM | 3930 nM | 9.69 µM | 780 nM
Fc1cc(Nc2cc(Nc3ccccc3)ncn2)ccc1Oc1ccncc1-c1cccnc1 | 410 nM | 6300 nM | 2.74 µM | 880 nM
